Screening data (PubChem BioAssay)
HCV core dimer: inhibitors of HCV core protein dimerization, primary screen, biochemical, TR-FRET, high-throughput | hit rate 0.33% among 300,000 | inhibition, % at 5 µM | TR-FRET GST/Flag-core106 dimerization, 1536-well | AID 1899, 2009;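 active = inhibition above the mean of all tested compounds plus 3 SD, set per screening campaign, cut at about 45% in these data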
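Assay system: tagged HCV core106 pair (GST and Flag); medium: KF-containing HEPES buffer, pH 7.45, DTT, CHAPS, BSA; also added: Eu donor and XL665 acceptor anti-tag antibodies; dosing: 5 µM single dose; timing: compound-protein-antibody incubation 4 h at 22.5 °C; signal: TR-FRET 671 and 617 nm emission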
rCAG binder-1: binders of r(CAG) RNA repeats, primary screen, biochemical, fluorescence | hit rate 1.3% among 370,000 | AID 651821, 2012 | r(CAG) RNA repeat, TO-PRO-1 dye displacement fluorescence | inhibition, % at 3 µM;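 active = inhibition above the plate cutoff, the mean of all test compounds on that plate plus 3 SD, cut at about 35% in these data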;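 also: 0% = DMSO alone and 100% = 100 µM mitoxantrone as full dye displacement; higher means more dye released from RNA so lower well fluorescence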
TAAR1 antag: human TAAR1 antagonists, primary screen, Fluo-8 calcium fluorescence, CHO RD-HGA16 cells | antagonist | Trace amine-associated receptor 1 (Homo sapiens), Q96RJ0 | hit rate 1.5% among 360,000 | inhibition, % at 3 µM;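 active = inhibition above a per-plate cutoff, the mean inhibition of test compounds on that plate plus 3 SD, cut at about 49% in these data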;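 also: 0% = DMSO plus EC80 beta-PEA response and 100% = DMSO alone without agonist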
Target sequence (Q96RJ0 whole entry, looked up): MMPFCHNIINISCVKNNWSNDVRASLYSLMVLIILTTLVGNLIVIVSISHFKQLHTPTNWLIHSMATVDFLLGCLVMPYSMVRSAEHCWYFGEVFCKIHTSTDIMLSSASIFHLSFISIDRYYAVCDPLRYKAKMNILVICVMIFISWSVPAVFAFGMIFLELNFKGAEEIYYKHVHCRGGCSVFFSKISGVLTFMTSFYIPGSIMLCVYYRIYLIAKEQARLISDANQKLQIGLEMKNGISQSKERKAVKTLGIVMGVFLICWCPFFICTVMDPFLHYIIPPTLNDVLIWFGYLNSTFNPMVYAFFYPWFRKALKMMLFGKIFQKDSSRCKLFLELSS
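Material: CHO RD-HGA16 cells bearing hTAAR1; compound dosing: one-point dosing, 3 µM nominal final; schedule: dye loading 75 min at 37 °C, then 30 min room temperature; measured by: calcium fluorescence with Fluo-8; control set: vehicle and agonist controls; replication: n of 1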
TAAR1 ag: human TAAR1 agonists, primary screen, Fluo-8 calcium fluorescence, CHO RD-HGA16 cells | vehicle wells 0%, saturating PEA agonist 100% | activation, % at 3 µM | hit rate 0.99% among 360,000 | Trace amine-associated receptor 1 (Homo sapiens), Q96RJ0 | AID 624467, 2012;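 active = activation above the mean activation of all test compounds in the run plus 3 SD, cut at about 38% in these data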
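test system = CHO RD-HGA16 cells carrying human TAAR1 plus Gα16 | schedule = 17-24 h seeding, 75 min 37 °C dye, 30 min RT | compound dosing = 3 µM single concentration | control set = DMSO and PEA EC100 | replicates = n 1 | signal = Fluo-8 fluorescence, 5 s baseline then 140 s kinetic read | measure = percent activation vs PEA EC100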
HCV NS3 hel inh: inhibitors of HCV NS3 helicase, primary screen, biochemical, Cy5 molecular beacon fluorescence | Hepatitis C virus NS3 helicase | AID 1800, 2009 | hit rate 0.56% among 290,000 | NS3 helicase DNA unwinding | inhibition, % at 10.9 µM;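 active = inhibition above the mean of all tested compounds plus 3 SD, set per campaign, cut at about 35% in these data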;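 also: 0% = DMSO wells and 100% = thioflavine S control wells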
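System: NS3 helicase fragment of HCV / Schedule: 1 h at 25 °C / Control set: DMSO alone as 0% and 110 µM thioflavine S as 100% / Reagent: Cy5/quencher beacon DNA duplex and ATP to start / Technique: Cy5 fluorescence / Replication: singlicate / Evaluation: % inhibition of end-to-start signal ratio versus controls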
rCAG binder conf: small molecules binding CAG repeat RNA – biochemical, fluorescence, confirmation; r(CAG) RNA repeat, TO-PRO-1 dye displacement fluorescence; shares compounds with rCAG binder-1; hit rate 70% among 4,300; inhibition, % at 3 µM;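 active = inhibition above a per-plate cutoff, the mean inhibition of sample wells plus 3 SD, cut at about 35% in these data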;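 also: loss of TO-PRO-1 fluorescence as compound displaces dye from 1x1 AA loop RNA; 0% = DMSO only wells and 100% = 100 µM mitoxantrone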
dCAG dye counter: displacement of TO-PRO-1 from CAG DNA duplex, counter-screen for rCAG RNA repeat binder project, biochemical, fluorescence, TO-PRO-1 dye, d(CAG) DNA oligo; AID 652068, 2013; d(CAG) DNA oligo TO-PRO-1 dye displacement; hit rate 94% among 4,300; inhibition, % at 3 µM; shares compounds with rCAG binder-1;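 active = inhibition above its plate's cutoff, the mean test-well inhibition plus 3 SD, cut at about 4.8% in these data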;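 also: 0% = DNA dye mix with DMSO and 100% = 100 µM mitoxantrone; hits displace the dye from DNA and so lower well fluorescence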
DNA CAG DR: inhibitors of DNA CAG/GTC TO-PRO-1 complex, dose response, counter-screen for rCAG RNA repeat binder project, biochemical, fluorescence, TO-PRO-1 dye. shares compounds with rCAG binder-1. DNA CAG/GTC duplex TO-PRO-1 dye displacement fluorescence. IC50, µM. hit rate 20% among 250; in the data active = IC50 below about 10 µM
dCAG TOPRO ctr: TO-PRO-1 dye complex inhibitors on d(CAG) DNA, dose response, counter-screen, biochemical, fluorescence, late stage. shares compounds with rCAG binder-1. IC50, µM. d(CAG) DNA duplex TO-PRO-1 dye displacement. hit rate 80% among 30
rCAG binder-2: molecules binding r(CAG) RNA repeats, late stage dose response, late-stage follow-up, biochemical, fluorescence, dose response, powder samples; shares compounds with rCAG binder-1; r(CAG) RNA TO-PRO-1 dye displacement; IC50, µM; hit rate 100% among 30; AID 720651, 2013
Active calls of the source: *; i = inactive; . = not tested or not shown. Shown are actives, neighbours in structure and some others; about 3.7% of the full set was active somewhere. Unless noted, no rule for the calls is given here.

SMILES	HCV core dimer	rCAG binder-1	TAAR1 antag	TAAR1 ag	HCV NS3 hel inh	rCAG binder conf	dCAG dye counter	others
Cc1cc(Oc2ccc(Cl)cc2)nc(-c2ccccn2)n1	2	88*	-17	0	2	0	-1
COC(=O)[C@]12C[C@H](CC(=O)N3CCCCC3)C(=O)N(Cc3ccc(Cl)cc3Cl)C1=C[C@H](C(C)(C)C)O[C@@H]2C	.	7	.	.	.	.	.
O=C(COc1ncnc2c(Cl)cc(Cl)cc12)Nc1cc([N+](=O)[O-])ccc1Cl	4	68*	-4	4	5	14	9.4*
O=C(NCCc1c[nH]c2ccccc12)OCc1cn(Cc2cccc(Cl)c2)nn1	.	4	.	.	.	.	.
Cc1cc(C(=O)CN2c3cccc4cccc(c34)S2(=O)=O)c(C)n1C	.	38*	-18	3	.	12	8.6*
COc1ccc(-c2oc(NC(C)=O)c(C#N)c2-c2ccc(OC)cc2)cc1	14	13	0	11	-7	.	.
C[C@H]1COc2cc(Br)ccc2S(=O)(=O)N1Cc1cn(CCC2OCCO2)nn1	.	1	.	.	.	.	.
N#CCc1nc(C(c2ccccc2)c2ccccc2)no1	8	40*	-32	1	10	17	8.0*
O=C(Nc1ccccc1)N(CCc1nc2ccccc2[nH]1)C1CCCC1	-3	-2	12	10	-11	.	.
Nc1ccc(C(=O)N/N=C/c2cn(Cc3ccccc3F)c3ccccc23)cc1	.	10	-4	-1	6	.	.
COc1ccc(-c2csc(NC(=O)c3ccccc3NS(=O)(=O)c3ccc(C)cc3)n2)cc1	17	85*	47	4	22	95*	82*
COc1cccc(C(=O)Nc2nnc(S(=O)(=O)N(C)Cc3ccc(F)cc3)s2)c1	23	70*	-15	0	-7	65*	25*
O=C(COc1ccccc1/C=C1\SC(=O)NC1=O)Nc1ccc(F)cc1	18	52*	14	7	15	45*	16*
Cc1c(OCC(=O)NC(Cc2ccc(Cl)cc2)C(=O)O)ccc2c(-c3ccccc3)cc(=O)oc12 (stereo not drawn)	4	13	-32	-1	-42	.	.
Cc1cc(O)c(-c2cc(C(=O)Nc3ccc(S(=O)(=O)N4CCOCC4)cc3)[nH]n2)cc1C	8	41*	23	16	-17	29	15*
COc1ccc(CNCC#Cc2ccc(C(F)(F)F)cc2)c(OC)c1	.	1	.	.	.	.	.
CN1[C@H](Cc2ccccc2)COc2cc(N3CCSCC3)ccc2S1(=O)=O	.	4	.	.	.	.	.
